Measurements: ChEMBL document CHEMBL2177028, “Insights into the structural determinants required for high-affinity binding of chiral cyclopropane-containing ligands to α4β2-nicotinic acetylcholine receptors: an integrated approach to behaviorally active nicotinic ligands” (J Med Chem, 2012)
pEC50, pIC50, pKi: −log10 of the molar value. Activity calls are given as the source filed them. No cut-off for these calls is given here.

Tests used:
[1] = Displacement of [3H]epibatidine from rat alpha4beta2*-nAChRs after 4 hrs by scintillation counting
Summary of the method: (§1)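 [3H]epibatidine competition binding at heterologously expressed rat nAChR subtypes, run per the PDSP protocol. Native α4β2* receptors were prepared from rat forebrain. Ki values determined.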

SH-SY5Y [2] = test: Agonist activity at high sensitivity and low sensitivity alpha3beta4*-nAChR expressed in human SH-SY5Y cells by 86Rb+ ion flux assay; type: functional, cell-based
[3] = target: Neuronal acetylcholine receptor; alpha2/beta4 (Rattus norvegicus, UniProt P12389+P12392); test: Displacement of [3H]epibatidine from rat alpha2beta4-nAChRs after 4 hrs by scintillation counting; type: protein-complex assay; summary of the method: as §1
Neuronal acetylcholine receptor; alpha2/beta4, sequence (P12389 whole entry): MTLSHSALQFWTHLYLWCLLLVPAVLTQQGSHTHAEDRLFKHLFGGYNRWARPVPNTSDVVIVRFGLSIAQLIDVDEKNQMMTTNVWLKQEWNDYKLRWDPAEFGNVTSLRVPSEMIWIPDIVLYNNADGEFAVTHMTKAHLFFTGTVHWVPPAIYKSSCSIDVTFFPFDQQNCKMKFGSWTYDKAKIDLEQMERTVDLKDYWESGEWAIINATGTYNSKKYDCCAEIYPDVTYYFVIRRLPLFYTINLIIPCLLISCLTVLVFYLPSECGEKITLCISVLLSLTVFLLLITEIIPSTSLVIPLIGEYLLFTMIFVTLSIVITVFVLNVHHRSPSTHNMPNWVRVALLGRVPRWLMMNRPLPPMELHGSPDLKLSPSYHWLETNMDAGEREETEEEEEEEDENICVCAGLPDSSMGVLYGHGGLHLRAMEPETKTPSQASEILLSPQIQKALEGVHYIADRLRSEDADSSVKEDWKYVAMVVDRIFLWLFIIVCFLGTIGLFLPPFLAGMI
Neuronal acetylcholine receptor; alpha2/beta4, sequence (P12392 whole entry): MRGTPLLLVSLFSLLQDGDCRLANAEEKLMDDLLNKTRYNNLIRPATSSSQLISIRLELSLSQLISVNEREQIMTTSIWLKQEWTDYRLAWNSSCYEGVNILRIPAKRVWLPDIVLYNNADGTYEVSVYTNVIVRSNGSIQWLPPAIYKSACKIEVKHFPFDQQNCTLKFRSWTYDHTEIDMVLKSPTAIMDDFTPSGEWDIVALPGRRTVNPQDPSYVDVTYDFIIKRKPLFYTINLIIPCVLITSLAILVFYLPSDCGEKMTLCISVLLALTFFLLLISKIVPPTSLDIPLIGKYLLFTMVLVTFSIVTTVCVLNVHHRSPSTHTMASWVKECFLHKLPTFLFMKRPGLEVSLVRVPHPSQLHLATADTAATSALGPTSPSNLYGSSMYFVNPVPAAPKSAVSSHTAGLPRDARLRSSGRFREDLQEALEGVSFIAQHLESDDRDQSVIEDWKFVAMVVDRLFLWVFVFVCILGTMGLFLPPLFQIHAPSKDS

[4] = target: Neuronal acetylcholine receptor; alpha2/beta2 (Rattus norvegicus, UniProt P12389+P12390); test: Displacement of [3H]epibatidine from rat alpha2beta2-nAChRs after 4 hrs by scintillation counting; type: protein-complex assay; summary of the method: as §1
Neuronal acetylcholine receptor; alpha2/beta2, sequence (P12389 whole entry): as the sequence (P12389 whole entry) above
Neuronal acetylcholine receptor; alpha2/beta2, sequence (P12390 whole entry): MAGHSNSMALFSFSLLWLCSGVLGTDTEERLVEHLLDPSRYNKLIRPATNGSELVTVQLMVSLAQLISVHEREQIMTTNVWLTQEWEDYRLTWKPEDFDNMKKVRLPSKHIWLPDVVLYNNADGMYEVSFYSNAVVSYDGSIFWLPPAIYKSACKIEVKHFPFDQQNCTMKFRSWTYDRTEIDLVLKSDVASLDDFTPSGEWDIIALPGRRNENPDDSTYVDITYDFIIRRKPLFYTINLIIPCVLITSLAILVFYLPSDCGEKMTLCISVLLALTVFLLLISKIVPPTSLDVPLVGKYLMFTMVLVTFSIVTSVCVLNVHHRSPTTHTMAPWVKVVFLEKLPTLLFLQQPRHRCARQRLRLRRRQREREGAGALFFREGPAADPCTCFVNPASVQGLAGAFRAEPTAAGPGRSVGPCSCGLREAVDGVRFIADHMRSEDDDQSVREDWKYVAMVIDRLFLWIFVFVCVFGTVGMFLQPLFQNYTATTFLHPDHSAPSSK

[5] = target: T1, Neuronal acetylcholine receptor; alpha4/beta2 (Homo sapiens, UniProt P17787+P43681); test: Antagonist activity at high sensitivity and low sensitivity alpha4beta2-nAChR expressed in human SH-EP1 cells assessed as inhibition of carbamylcholine-induced stimulation effect measured after 10 mins carbamylcholine challenge by 86Rb+ ion flux assay; type: functional, cell-based
T1 sequence (P17787 whole entry): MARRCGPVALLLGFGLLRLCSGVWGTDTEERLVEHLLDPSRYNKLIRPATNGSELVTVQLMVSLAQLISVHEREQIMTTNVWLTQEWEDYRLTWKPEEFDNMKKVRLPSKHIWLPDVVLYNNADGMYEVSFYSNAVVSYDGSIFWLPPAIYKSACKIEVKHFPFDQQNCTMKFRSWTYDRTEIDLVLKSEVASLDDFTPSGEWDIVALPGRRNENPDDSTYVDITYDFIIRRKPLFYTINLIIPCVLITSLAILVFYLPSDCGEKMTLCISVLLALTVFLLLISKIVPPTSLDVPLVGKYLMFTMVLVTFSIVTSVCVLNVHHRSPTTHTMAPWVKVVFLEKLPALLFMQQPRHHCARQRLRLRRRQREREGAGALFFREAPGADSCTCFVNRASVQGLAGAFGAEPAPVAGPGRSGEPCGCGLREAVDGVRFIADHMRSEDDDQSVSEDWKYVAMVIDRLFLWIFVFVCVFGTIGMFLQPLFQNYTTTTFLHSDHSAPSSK
T1 sequence (P43681 whole entry): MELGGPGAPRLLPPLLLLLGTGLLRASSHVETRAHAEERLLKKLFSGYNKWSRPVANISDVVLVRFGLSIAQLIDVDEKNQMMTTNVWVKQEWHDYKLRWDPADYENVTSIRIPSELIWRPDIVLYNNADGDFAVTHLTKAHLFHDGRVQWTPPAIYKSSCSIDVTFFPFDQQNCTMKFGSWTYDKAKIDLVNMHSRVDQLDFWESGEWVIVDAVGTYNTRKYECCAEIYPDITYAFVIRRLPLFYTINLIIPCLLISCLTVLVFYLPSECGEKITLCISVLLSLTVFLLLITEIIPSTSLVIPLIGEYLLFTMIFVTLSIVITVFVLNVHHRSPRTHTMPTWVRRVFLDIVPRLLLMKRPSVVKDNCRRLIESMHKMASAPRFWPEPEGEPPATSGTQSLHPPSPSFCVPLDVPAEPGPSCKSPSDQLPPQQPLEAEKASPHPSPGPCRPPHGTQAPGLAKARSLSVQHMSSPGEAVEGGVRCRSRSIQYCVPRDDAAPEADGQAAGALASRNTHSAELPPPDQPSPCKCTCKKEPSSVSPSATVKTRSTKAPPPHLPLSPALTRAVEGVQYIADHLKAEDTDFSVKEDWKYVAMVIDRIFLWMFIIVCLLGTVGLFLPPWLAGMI
Summary of the method: (§2)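 Receptor inactivation measured by 86Rb+ efflux after 10 min pre-exposure to test ligand, followed by carbamylcholine challenge. Cells: SH-EP1 (human α4β2), SH-SY5Y (α3β4*), TE671/RD (α1β1γδ).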

[6] = target: T1, Neuronal acetylcholine receptor; alpha4/beta2; test: Antagonist activity at high sensitivity and low sensitivity alpha4beta2-nAChR expressed in human SH-EP1 cells assessed as inhibition of carbamylcholine-induced stimulation effect measured after 10 mins carbamylcholine challenge by 86Rb+ ion flux assay relative to control; type: functional, cell-based; summary of the method: as §2
[7] = target: T1, Neuronal acetylcholine receptor; alpha4/beta2; test: Agonist activity at high sensitivity and low sensitivity alpha4beta2-nAChR expressed in human SH-EP1 cells by 86Rb+ ion flux assay; type: functional, cell-based
Summary of the method: (§3)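 86Rb+ efflux through human α4β2-nAChR (mixed high- and low-sensitivity forms) heterologously expressed in SH-EP1 cells. Agonist efficacy expressed as percent of the response to a maximally efficacious concentration of the full agonist carbamylcholine, with high- and low-sensitivity α4β2 responses reported separately.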

Mus musculus [8] = test: Antidepressant activity in mouse assessed as immobility time at 3 mg/kg, ip after 30 mins by mouse forced swim test; type: functional, organism-based; set-up: dose 3 mg/kg
Summary of the method: (§4)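 Mouse forced swim test: mice placed in a beaker of water and time spent passively floating (immobility) recorded. Compounds given intraperitoneally or orally; sertraline 20 mg/kg served as positive control.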

[9] = target: Neuronal acetylcholine receptor; alpha3/beta4 (Rattus norvegicus, UniProt P04757+P12392); test: Displacement of [3H]epibatidine from rat alpha3beta4-nAChRs after 4 hrs by scintillation counting; type: protein-complex assay; summary of the method: as §1
Neuronal acetylcholine receptor; alpha3/beta4, sequence (P04757 whole entry): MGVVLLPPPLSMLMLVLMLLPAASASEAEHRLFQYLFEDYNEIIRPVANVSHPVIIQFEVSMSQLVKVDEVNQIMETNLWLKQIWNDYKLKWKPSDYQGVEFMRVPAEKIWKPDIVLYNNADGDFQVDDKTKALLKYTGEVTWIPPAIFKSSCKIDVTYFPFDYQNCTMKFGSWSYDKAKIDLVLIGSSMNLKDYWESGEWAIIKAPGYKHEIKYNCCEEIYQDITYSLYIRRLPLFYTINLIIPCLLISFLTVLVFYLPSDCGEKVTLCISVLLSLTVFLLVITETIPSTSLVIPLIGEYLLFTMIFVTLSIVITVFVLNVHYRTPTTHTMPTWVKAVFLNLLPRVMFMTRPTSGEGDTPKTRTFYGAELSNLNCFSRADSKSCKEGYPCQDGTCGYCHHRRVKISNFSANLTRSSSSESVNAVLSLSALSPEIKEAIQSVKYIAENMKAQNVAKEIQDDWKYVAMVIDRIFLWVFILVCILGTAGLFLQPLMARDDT
Neuronal acetylcholine receptor; alpha3/beta4, sequence (P12392 whole entry): as the sequence (P12392 whole entry) above

Rattus norvegicus = species on record: Rattus norvegicus; test: Selectivity index, ratio of Ki for rat alpha3beta4 nAChR to Ki for rat alpha4beta2-nAChR; summary of the method: as §1
[10] = target: T2, Acetylcholine receptor; alpha1/beta1/delta/gamma (Homo sapiens) (UniProt P02708+P07510+P11230+Q07001); test: Antagonist activity at high sensitivity and low sensitivity alpha1beta1gammadelta-nAChR expressed in human TE671/RD cells assessed as inhibition of carbamylcholine-induced stimulation effect measured after 10 mins carbamylcholine challenge by 86Rb+ ion flux assay; type: functional, cell-based; summary of the method: as §2
[11] = target: T1, Neuronal acetylcholine receptor; alpha4/beta2; test: Agonist activity at high sensitivity alpha4beta2-nAChR expressed in human SH-EP1 cells by 86Rb+ ion flux assay relative to carbamylcholine; type: functional, cell-based; summary of the method: as §3
[12] = target: Neuronal acetylcholine receptor; alpha4/beta4 (Rattus norvegicus, UniProt P09483+P12392); test: Displacement of [3H]epibatidine from rat alpha4beta4-nAChRs after 4 hrs by scintillation counting; type: protein-complex assay; summary of the method: as §1
Neuronal acetylcholine receptor; alpha4/beta4, sequence (P09483 whole entry): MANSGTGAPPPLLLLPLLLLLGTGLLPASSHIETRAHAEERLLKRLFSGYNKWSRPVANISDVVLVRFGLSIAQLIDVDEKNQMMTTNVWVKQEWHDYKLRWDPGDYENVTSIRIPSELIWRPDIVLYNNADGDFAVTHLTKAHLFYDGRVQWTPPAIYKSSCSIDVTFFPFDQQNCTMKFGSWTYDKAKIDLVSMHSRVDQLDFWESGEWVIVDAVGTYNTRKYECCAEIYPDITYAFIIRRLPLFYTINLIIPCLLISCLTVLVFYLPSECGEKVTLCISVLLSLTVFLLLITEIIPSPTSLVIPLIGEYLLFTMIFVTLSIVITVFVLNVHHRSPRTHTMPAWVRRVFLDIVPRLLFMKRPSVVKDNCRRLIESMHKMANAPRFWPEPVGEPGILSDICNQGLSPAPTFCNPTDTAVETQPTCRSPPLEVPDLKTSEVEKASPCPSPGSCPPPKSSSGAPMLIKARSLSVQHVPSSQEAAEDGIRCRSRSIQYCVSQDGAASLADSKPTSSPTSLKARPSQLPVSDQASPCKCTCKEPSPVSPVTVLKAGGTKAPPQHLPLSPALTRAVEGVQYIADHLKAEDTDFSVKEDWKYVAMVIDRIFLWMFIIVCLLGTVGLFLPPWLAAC
Neuronal acetylcholine receptor; alpha4/beta4, sequence (P12392 whole entry): as the sequence (P12392 whole entry) above

[13] = target: T2, Acetylcholine receptor; alpha1/beta1/delta/gamma (Homo sapiens); test: Agonist activity at high sensitivity and low sensitivity alpha1beta1gammadelta-nAChR expressed in human TE671/RD cells by 86Rb+ ion flux assay; type: functional, cell-based
[14] = target: Neuronal acetylcholine receptor; alpha4/beta2 (Rattus norvegicus, UniProt P09483+P12390); test: Displacement of [3H]epibatidine from rat alpha4beta2-nAChRs after 4 hrs by scintillation counting; type: protein-complex assay; summary of the method: as §1
Neuronal acetylcholine receptor; alpha4/beta2 (Rattus norvegicus, UniProt P09483+P12390), sequence (P09483 whole entry): as the sequence (P09483 whole entry) above
Neuronal acetylcholine receptor; alpha4/beta2 (Rattus norvegicus, UniProt P09483+P12390), sequence (P12390 whole entry): as the sequence (P12390 whole entry) above

[15] = target: Neuronal acetylcholine receptor; alpha3/beta2 (Rattus norvegicus, UniProt P04757+P12390); test: Displacement of [3H]epibatidine from rat alpha3beta2-nAChRs after 4 hrs by scintillation counting; type: protein-complex assay; summary of the method: as §1
Neuronal acetylcholine receptor; alpha3/beta2, sequence (P04757 whole entry): as the sequence (P04757 whole entry) above
Neuronal acetylcholine receptor; alpha3/beta2, sequence (P12390 whole entry): as the sequence (P12390 whole entry) above

SH-SY5Y [16] = test: Antagonist activity at high sensitivity and low sensitivity alpha3beta4*-nAChR expressed in human SH-SY5Y cells assessed as inhibition of carbamylcholine-induced stimulation effect measured after 10 mins carbamylcholine challenge by 86Rb+ ion flux assay; type: functional, cell-based; summary of the method: as §2
Mus musculus [17] = test: Antidepressant activity in mouse assessed as immobility time at 10 mg/kg, ip after 30 mins by mouse forced swim test; type: functional, organism-based; set-up: dose 10 mg/kg; summary of the method: as §4
[18] = target: T1, Neuronal acetylcholine receptor; alpha4/beta2; test: Agonist activity at low sensitivity alpha4beta2-nAChR expressed in human SH-EP1 cells by 86Rb+ ion flux assay relative to carbamylcholine; type: functional, cell-based; summary of the method: as §3
Mus musculus [19] = test: Antidepressant-like effect in mouse assessed as behavioral changes at 5 to 10 mg/kg, ip dosed 15 mins before testing by SmartCube system; type: functional, organism-based
Summary of the method: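 SmartCube automated mouse behavioural profiling. Drug injected 15 min before the session, during which multiple challenges were presented; at least 12 mice per group. Video processed by computer vision to extract over 2000 measures (frequency and duration of states such as grooming and rearing), compared with vehicle signature.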

[20] = Metabolic stability in mouse liver microsomes assessed as unchanged compound level at 2 uM measured after 1 hr; type: ADME, Microsome; conditions: read-out: Stability
Summary of the method: (§5)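 Compound incubated with mouse, rat, dog or human liver microsomes at a starting concentration of 2 μM for 1 h. Percent of parent remaining unchanged determined.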

[21] = Metabolic stability in human liver microsomes assessed as unchanged compound level at 2 uM measured after 1 hr; type: ADME, Microsome; conditions: read-out: Stability; summary of the method: as §5
Mus musculus [22] = test: Antidepressant activity in mouse assessed as immobility time at 3 mg/kg, po after 30 mins by mouse forced swim test; type: functional, organism-based; set-up: dose 3 mg/kg; summary of the method: as §4
[23] = Metabolic stability in rat liver microsomes assessed as unchanged compound level at 2 uM measured after 1 hr; type: ADME, Microsome; conditions: read-out: Stability; summary of the method: as §5
Mus musculus [24] = test: Antidepressant activity in mouse assessed as immobility time at 3 to 30 mg/kg, po after 30 mins by mouse forced swim test; type: functional, organism-based; summary of the method: as §4
[25] = Metabolic stability in dog liver microsomes assessed as unchanged compound level at 2 uM measured after 1 hr; type: ADME, Canis lupus familiaris, Microsome; conditions: read-out: Stability; summary of the method: as §5
[26] = target: T3, Soluble acetylcholine receptor (Aplysia californica, UniProt Q8WSF8); test: Displacement of [3H]epibatidine from Aplysia californica AChBP
T3 sequence (Q8WSF8 whole entry): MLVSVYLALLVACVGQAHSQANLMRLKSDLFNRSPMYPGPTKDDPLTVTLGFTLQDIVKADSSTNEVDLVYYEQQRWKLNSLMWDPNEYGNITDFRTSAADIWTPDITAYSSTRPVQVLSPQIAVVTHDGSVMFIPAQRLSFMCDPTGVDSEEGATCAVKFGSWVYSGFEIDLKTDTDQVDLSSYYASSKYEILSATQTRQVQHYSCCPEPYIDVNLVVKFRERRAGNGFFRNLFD
Summary of the method: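 Competition against [3H]epibatidine at acetylcholine binding proteins (Ac- and Ct-AChBP), giving Ki values. Procedure follows the PDSP assay protocol book.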

[27] = Selectivity index, ratio of Ki for Aplysia californica AChBP to Ki for Lymnaea stagnalis AChBP

SMILES	pKi [1]	Activity (SH-SY5Y [2])	pKi [3]	pKi [4]	pIC50 [5]	Efficacy [6] [%]	pEC50 [7]	Activity (Mus musculus [8])	pKi [9]	inhibition [10]	Efficacy [11] [%]	pKi [12]	Activity [13]	pKi [14]	pKi [15]	inhibition (SH-SY5Y [16])	Activity (Mus musculus [17])	Activity [18]	Activity (Mus musculus [19])	pKi [26]	further results
FC(F)C[C@H]1C[C@@H]1c1cncc(OC[C@@H]2CCN2)c1	9.10	inactive	7.07	9.52	8.07	86	8.06	inactive	5.70	inactive	75	7.64	inactive	10.00	8.16	inactive	inactive	inactive	Active	–	Ratio Ki (Rattus norvegicus): > 16000
CC[C@H]1C[C@@H]1c1cncc(OC[C@@H]2CCN2)c1	8.92	inactive	7.38	9.40	7.65	87	7.72	inactive	6.07	inactive	68	7.83	inactive	9.40	7.99	inactive	inactive	inactive	Active	–	–
FCC[C@H]1C[C@@H]1c1cncc(OC[C@@H]2CCN2)c1	9.05	inactive	6.86	9.40	7.99	81	7.95	Active	5.49	inactive	76	7.41	inactive	9.70	8.21	inactive	Active	inactive	Active	–	Ratio Ki (Rattus norvegicus): > 16000; remaining at 1 h, 2 µM [20]: ≥ 98%; remaining at 1 h, 2 µM [21]: ≥ 98%; Activity (Mus musculus [22]): Active; remaining at 1 h, 2 µM [23]: ≥ 98%; Activity (Mus musculus [24]): Active; remaining at 1 h, 2 µM [25]: ≥ 98%
OCC[C@H]1C[C@@H]1c1cncc(OC[C@@H]2CCN2)c1	–	–	–	–	–	–	–	–	–	–	–	–	–	–	–	–	–	–	Active	6.01	Ratio Ki [27]: 80
CNC(=O)OCC[C@H]1C[C@@H]1c1cncc(OC[C@@H]2CCN2)c1	–	–	–	–	–	–	–	–	–	–	–	–	–	–	–	–	–	–	Active	5.72	Ratio Ki [27]: 80
CN1CCC[C@H]1c1cccnc1 [NICOTINE]	–	–	–	–	–	–	–	–	–	–	–	–	–	–	–	–	–	–	–	6.22	–
